# Measurements gathered from unrelated publications.
# Lines come from different studies, so protocols differ.
# Matrix: plasma
Compound,species,route,dose,setting,Cmax
CCc1nc2c(C)cc(N3CCN(CC(=O)N4CC(O)C4)CC3)cn2c1N(C)c1nc(-c2ccc(F)cc2)c(C#N)s1,human,oral,600 mg,"single dose, fasted, healthy volunteers",5800 ng/mL
COc1cc2c(cc1OC)CN(CCc1ccc(NC(=O)c3cc(OC)c(OC)cc3NC(=O)c3cnc4ccccc4c3)cc1)CC2,human,intravenous,1.5 mg/kg,patients,2300 nM
CCO[C@H]1CCN(Cc2c(OC)cc(C)c3[nH]ccc23)[C@H](c2ccc(C(=O)O)cc2)C1,human,oral,100 mg,"multiple doses, twice daily, patients",2640 ng/mL
FC(F)(F)c1ccc(CNc2ccc(Cc3c[nH]c4ncc(Cl)cc34)cn2)cn1,human,oral,600 mg,"multiple doses, patients",3660 ng/mL
COc1ccc(-n2nc(C(N)=O)c3c2C(=O)N(c2ccc(N4CCCCC4=O)cc2)CC3)cc1,human,oral,10 mg,healthy volunteers,261 ng/mL
COc1cc(C(=O)NC2CCN(C)CC2)c(F)cc1Nc1ncc(C(F)(F)F)c(Oc2cccc3c2C(=O)N(C)C3)n1,human,oral,50 mg,"multiple doses, once daily, steady state, patients",430 nM
COc1ccc([C@@H]2CN(C(=O)[C@@H](O)CO)C[C@@]2(C)[C@@H](C)O)cc1OC1CN(c2ccc(C)cn2)C1,human,oral,10 mg,"single dose, healthy volunteers",319 ng/mL
Cc1ccc(C(=O)N(CCCN)[C@@H](c2oc3cc(Cl)ccc3c(=O)c2Cc2ccccc2)C(C)C)cc1,human,intravenous,6 mg/m²,"single dose, patients, infusion",817 ng/mL
Cn1c(=O)oc2ccc(-c3ccc(C[C@@H](C#N)NC(=O)[C@@H]4CNCCCO4)cc3)cc21,male human,oral,5 mg,"single dose, healthy volunteers",50.7 nM
C/C(=C\c1csc(C)n1)[C@@H]1C[C@@H]2O[C@]2(C)CCC[C@H](C)[C@H](O)[C@@H](C)C(=O)C(C)(C)[C@@H](O)CC(=O)N1,human,intravenous,20 mg/m²,patients,249 ng/mL
CC[C@H](C)C(=O)O[C@H]1C[C@H](O)C=C2C=C[C@H](C)[C@H](CC[C@@H](O)C[C@@H](O)CC(=O)O)[C@H]21,human,oral,20 mg,,11.4 ng/mL
Cn1cc(-c2ccc(S(=O)(=O)[C@@H]3C[C@@H](C(=O)NC4(C#N)CC4)N(C(=O)C4(C(F)(F)F)CC4)C3)c(C(F)(F)F)c2)cn1,human,oral,1 mg,"single dose, fasted, healthy volunteers",4.51 ng/mL
CC(C)(O)c1ccccc1-c1ccc2[nH]c(/C=C/c3ccc(C(F)(F)F)cc3)nc2c1,male human,oral,2 mg,"single dose, fasted, healthy volunteers",7.66 ng/mL
CO[C@H]1CC[C@H](N2C(=O)CNc3ncc(-c4ccc(C(C)(C)O)nc4)nc32)CC1,human,oral,7.5 mg,patients,45.8 ng/mL
CNCc1ccc(-c2[nH]c3cc(F)cc4c3c2CCNC4=O)cc1,human,oral,600 mg twice daily,"multiple doses, steady state",8190 nM
CNC(=O)c1cc(Oc2ccc(NC(=O)Nc3cc(C(C)(C)C)nn3-c3ccc4ncccc4c3)c(F)c2)ccn1,human,oral,150 mg,"multiple doses, twice daily",308 ng/mL
COCCOc1cnc2ccn([C@H](C)c3nnc4c(F)cc(-c5cnn(C)c5)cn34)c(=O)c2c1,human,oral,150 mg,"multiple doses, once daily, patients",2910 ng/mL
CC(C)(Sc1ccncc1-c1ccc(C#N)c2ccccc12)C(=O)O,male human,oral,20 mg,"single dose, fasted, healthy volunteers",384 ng/mL
C[C@@]1(c2cc(NC(=O)c3ccc(C#N)cn3)ccc2F)C=CSC(N)=N1,human,oral,10 mg,single dose,83.9 ng/mL
